The results in this text go back to ChEMBL document CHEMBL3797160, “Discovery of novel diaryl urea derivatives bearing a triazole moiety as potential antitumor agents” (Eur J Med Chem, 2016).

A value given as a limit tells only on which side of the number the result lay.

Experiment [1] relates to HT-29. Nature of the experiment: Induction of apoptosis in human HT-29 cells assessed as necrotic cells at 1 uM after 48 hrs by annexin V/propidium iodide staining based flow cytometric analysis (reference value: 3.66 %). The experiment is classed as functional. (In flow cytometry, cells or beads pass a laser one at a time.)
Experiment [2] deals with HT-29. Put plainly: Induction of apoptosis in human HT-29 cells assessed as late apoptotic cells at 1 uM after 48 hrs by annexin V/propidium iodide staining based flow cytometric analysis (reference value: 2.49 %). The experiment is classed as functional.
In experiment [3] the test system is HT-29. Nature of the experiment: Induction of apoptosis in human HT-29 cells assessed as early apoptotic cells at 1 uM after 48 hrs by annexin V/propidium iodide staining based flow cytometric analysis (reference value: 1.72 %). The experiment is classed as functional.
Experiment [4] relates to HT-29. Nature of the experiment: Antiproliferative activity against human HT-29 cells after 72 hrs by MTT assay. The experiment is classed as functional, cell-based. The settings on record: HT-29, 72 h. The method, boiled down: (§1)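 MTT assay. Cells grown in MEM with 10% FBS. About 4 × 10³ cells per well were plated and left 24 h at 37 °C in 5% CO₂. Compounds were then added for a further 72 h. MTT was added to a final 5 µg/mL for 4 h at 37 °C. Formazan was dissolved in DMSO and read at 492 nm against a 630 nm reference. Each line was tested three times, and IC50 is the average of at least three determinations.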
For orientation: Tetrazolium assays rely on reduction of a dye to a coloured formazan, in cell work by metabolically active cells.

Experiment [5] in a line: Antiproliferative activity against human H460 cells after 72 hrs by MTT assay. The settings on record: NCI-H460, 72 h. The experiment is classed as functional, cell-based. The method, boiled down:
as §1

Another experiment concerns MDA-MB-231. Nature of the experiment: Antiproliferative activity against human MDA-MB-231 cells after 72 hrs by MTT assay. The experiment is classed as functional, cell-based. Conditions: MDA-MB-231, 72 h. The method, boiled down: as §1
Experiment [6] can be described thus: Cytotoxicity against human WI38 cells after 72 hrs by MTT assay. The format is cell-based. The settings on record: WI-38, 72 h. The method, boiled down: as §1
Experiment [7] deals with Mast/stem cell growth factor receptor Kit (Homo sapiens) (UniProt P10721). Nature of the experiment: Inhibition of c-KIT (unknown origin) at 10 uM after 1 hr by mobility shift assay. The method, boiled down: (§2)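 Mobility shift kinase assay. Compounds were diluted in DMSO and then in kinase buffer, and tested in duplicate wells with enzyme and peptide substrate. Incubation was 1 h at 28 °C before stop buffer was added.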
Sequence of Mast/stem cell growth factor receptor Kit (Homo sapiens) (P10721 whole entry): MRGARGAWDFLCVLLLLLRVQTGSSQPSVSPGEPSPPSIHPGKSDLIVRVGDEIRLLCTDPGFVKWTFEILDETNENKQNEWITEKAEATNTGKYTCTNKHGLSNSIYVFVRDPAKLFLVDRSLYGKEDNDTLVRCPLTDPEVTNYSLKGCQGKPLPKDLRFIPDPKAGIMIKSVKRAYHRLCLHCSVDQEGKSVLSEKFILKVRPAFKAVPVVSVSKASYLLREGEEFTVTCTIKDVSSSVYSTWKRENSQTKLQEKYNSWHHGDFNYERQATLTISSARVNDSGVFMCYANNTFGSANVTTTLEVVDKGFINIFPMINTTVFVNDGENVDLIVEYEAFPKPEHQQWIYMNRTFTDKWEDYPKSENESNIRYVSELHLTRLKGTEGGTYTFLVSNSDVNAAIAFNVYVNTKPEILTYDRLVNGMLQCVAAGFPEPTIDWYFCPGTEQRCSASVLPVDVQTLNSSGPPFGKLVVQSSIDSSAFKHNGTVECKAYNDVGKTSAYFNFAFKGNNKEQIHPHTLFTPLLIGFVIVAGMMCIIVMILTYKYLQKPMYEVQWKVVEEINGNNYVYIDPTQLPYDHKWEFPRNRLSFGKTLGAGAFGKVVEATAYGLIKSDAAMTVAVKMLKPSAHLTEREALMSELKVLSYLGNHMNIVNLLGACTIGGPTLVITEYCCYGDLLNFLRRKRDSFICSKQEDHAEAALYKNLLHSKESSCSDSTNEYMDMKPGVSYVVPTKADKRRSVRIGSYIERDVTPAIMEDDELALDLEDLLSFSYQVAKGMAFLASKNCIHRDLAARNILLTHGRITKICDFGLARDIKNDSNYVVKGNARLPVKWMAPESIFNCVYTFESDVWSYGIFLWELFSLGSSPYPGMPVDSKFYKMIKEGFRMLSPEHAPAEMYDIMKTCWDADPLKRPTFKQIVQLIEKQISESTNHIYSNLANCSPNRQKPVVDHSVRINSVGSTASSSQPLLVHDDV

In experiment [8] the target is Proto-oncogene tyrosine-protein kinase receptor Ret (Homo sapiens) (UniProt P07949). Nature of the experiment: Inhibition of RET (unknown origin) at 10 uM after 1 hr by mobility shift assay. In short, it runs like this: as §2
Sequence of Proto-oncogene tyrosine-protein kinase receptor Ret (Homo sapiens) (P07949 whole entry): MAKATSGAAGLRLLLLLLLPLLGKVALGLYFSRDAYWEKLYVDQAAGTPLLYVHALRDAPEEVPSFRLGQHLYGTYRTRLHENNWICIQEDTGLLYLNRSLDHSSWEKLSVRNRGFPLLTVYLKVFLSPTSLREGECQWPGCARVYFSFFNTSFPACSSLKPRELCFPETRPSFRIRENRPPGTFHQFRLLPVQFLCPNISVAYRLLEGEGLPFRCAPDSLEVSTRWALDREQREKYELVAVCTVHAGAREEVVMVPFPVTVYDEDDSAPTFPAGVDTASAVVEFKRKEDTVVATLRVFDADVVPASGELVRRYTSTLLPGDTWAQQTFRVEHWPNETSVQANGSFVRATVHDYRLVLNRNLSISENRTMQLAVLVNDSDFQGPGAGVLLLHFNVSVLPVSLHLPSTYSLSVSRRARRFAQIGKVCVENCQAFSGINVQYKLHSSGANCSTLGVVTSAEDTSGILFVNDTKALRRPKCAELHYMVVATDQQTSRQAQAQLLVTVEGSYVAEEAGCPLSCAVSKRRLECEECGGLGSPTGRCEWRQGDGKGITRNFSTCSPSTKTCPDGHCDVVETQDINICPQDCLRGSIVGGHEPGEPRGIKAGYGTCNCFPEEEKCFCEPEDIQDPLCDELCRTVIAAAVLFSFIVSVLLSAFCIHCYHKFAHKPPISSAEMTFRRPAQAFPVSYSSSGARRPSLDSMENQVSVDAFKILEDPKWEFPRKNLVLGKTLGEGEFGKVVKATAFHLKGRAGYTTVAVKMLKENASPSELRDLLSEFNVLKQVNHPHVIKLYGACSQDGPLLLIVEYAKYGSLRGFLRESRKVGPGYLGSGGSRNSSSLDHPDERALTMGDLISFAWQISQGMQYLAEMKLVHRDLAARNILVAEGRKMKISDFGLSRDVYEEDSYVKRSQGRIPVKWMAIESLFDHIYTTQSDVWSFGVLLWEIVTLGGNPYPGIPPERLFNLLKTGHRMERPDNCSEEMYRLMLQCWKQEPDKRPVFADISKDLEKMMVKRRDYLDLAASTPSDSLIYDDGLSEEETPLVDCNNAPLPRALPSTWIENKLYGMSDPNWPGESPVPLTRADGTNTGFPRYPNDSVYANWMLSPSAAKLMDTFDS
Experiment [9] has as its target Receptor-type tyrosine-protein kinase FLT3 (Homo sapiens) (UniProt P36888). Nature of the experiment: Inhibition of FLT3 (unknown origin) at 10 uM after 1 hr by mobility shift assay. The method, boiled down:
as §2

In experiment [10] the test system is HT-29. Put plainly: Induction of apoptosis in human HT-29 cells after 48 hrs by annexin V/propidium iodide staining based flow cytometric analysis. The experiment is classed as functional, cell-based.
Experiment [11] has as its system HT-29. Nature of the experiment: Induction of apoptosis in human HT-29 cells assessed as viable cells at 1 uM after 48 hrs by annexin V/propidium iodide staining based flow cytometric analysis (reference value: 92.1 %). The settings on record: HT-29, 48 h, read-out: Activity. The experiment is classed as functional.
Experiment [12] relates to HT-29. Nature of the experiment: Induction of apoptosis in human HT-29 cells assessed as viable cells 2 uM after 48 hrs by annexin V/propidium iodide staining based flow cytometric analysis (reference value: 92.1 %). The format is functional.
Experiment [13] concerns HT-29. Put plainly: Induction of apoptosis in human HT-29 cells assessed as early apoptotic cells at 2 uM after 48 hrs by annexin V/propidium iodide staining based flow cytometric analysis (reference value: 1.72 %). The experiment is classed as functional.
For experiment [14], the system named is HT-29. Nature of the experiment: Induction of apoptosis in human HT-29 cells assessed as late apoptotic cells at 2 uM after 48 hrs by annexin V/propidium iodide staining based flow cytometric analysis (reference value: 2.49 %). The format is functional.
Experiment [15] concerns HT-29. Nature of the experiment: Induction of apoptosis in human HT-29 cells assessed as necrotic cells at 2 uM after 48 hrs by annexin V/propidium iodide staining based flow cytometric analysis (reference value: 3.66 %). The experiment is classed as functional.
The test system of experiment [16] is HT-29. Nature of the experiment: Induction of apoptosis in human HT-29 cells assessed as viable cells 5 uM after 48 hrs by annexin V/propidium iodide staining based flow cytometric analysis (reference value: 92.1 %). The experiment is classed as functional.
In experiment [17] the test system is HT-29. Nature of the experiment: Induction of apoptosis in human HT-29 cells assessed as early apoptotic cells at 5 uM after 48 hrs by annexin V/propidium iodide staining based flow cytometric analysis (reference value: 1.72 %). The format is functional.
In experiment [18] the test system is HT-29. Nature of the experiment: Induction of apoptosis in human HT-29 cells assessed as late apoptotic cells at 5 uM after 48 hrs by annexin V/propidium iodide staining based flow cytometric analysis (reference value: 2.49 %). The experiment is classed as functional.
Experiment [19] deals with HT-29. Nature of the experiment: Induction of apoptosis in human HT-29 cells assessed as necrotic cells at 5 uM after 48 hrs by annexin V/propidium iodide staining based flow cytometric analysis (reference value: 3.66 %). The experiment is classed as functional.
The target in experiment [20] is Vascular endothelial growth factor receptor 2 (Homo sapiens) (UniProt P35968). Conditions: at 10 µM.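 Note: kinase activity read out by mobility shift assay after 1 h of incubation.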
Sequence of Vascular endothelial growth factor receptor 2 (Homo sapiens) (P35968 whole entry): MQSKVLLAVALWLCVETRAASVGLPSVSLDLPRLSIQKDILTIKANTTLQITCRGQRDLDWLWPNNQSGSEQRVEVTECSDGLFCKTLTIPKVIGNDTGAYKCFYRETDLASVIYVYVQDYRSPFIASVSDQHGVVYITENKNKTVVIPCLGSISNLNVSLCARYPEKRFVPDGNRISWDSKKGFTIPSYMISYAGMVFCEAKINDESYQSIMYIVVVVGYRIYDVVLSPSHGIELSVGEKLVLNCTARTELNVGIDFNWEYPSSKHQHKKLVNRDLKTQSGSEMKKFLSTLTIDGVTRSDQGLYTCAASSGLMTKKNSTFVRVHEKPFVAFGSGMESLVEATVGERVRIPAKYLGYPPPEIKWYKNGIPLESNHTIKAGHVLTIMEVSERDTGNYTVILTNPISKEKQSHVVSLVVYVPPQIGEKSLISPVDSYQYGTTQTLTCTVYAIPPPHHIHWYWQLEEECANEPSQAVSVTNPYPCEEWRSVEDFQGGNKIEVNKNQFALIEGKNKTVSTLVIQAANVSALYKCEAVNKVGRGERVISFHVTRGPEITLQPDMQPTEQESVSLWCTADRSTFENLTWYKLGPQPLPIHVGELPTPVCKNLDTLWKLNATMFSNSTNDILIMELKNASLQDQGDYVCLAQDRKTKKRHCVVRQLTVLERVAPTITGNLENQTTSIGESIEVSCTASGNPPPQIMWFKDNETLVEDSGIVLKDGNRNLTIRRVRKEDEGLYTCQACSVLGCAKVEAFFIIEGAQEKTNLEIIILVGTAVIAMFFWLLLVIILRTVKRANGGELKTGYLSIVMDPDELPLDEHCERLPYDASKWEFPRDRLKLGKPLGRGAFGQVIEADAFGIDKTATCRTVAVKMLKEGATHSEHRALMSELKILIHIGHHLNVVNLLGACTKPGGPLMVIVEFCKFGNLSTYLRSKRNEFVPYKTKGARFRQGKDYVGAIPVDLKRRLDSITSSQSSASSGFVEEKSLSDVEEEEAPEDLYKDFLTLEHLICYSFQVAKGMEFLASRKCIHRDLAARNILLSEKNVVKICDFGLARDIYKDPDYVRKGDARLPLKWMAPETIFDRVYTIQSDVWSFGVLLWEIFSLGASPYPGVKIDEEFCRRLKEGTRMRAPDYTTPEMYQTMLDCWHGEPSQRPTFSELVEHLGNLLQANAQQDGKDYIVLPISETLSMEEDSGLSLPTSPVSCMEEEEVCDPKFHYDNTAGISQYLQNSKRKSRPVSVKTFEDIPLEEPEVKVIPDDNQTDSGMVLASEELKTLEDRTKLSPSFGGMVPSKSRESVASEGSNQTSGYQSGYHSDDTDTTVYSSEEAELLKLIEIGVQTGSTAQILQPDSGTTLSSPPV

Sequence of Receptor-type tyrosine-protein kinase FLT3 (Homo sapiens) (P36888 whole entry): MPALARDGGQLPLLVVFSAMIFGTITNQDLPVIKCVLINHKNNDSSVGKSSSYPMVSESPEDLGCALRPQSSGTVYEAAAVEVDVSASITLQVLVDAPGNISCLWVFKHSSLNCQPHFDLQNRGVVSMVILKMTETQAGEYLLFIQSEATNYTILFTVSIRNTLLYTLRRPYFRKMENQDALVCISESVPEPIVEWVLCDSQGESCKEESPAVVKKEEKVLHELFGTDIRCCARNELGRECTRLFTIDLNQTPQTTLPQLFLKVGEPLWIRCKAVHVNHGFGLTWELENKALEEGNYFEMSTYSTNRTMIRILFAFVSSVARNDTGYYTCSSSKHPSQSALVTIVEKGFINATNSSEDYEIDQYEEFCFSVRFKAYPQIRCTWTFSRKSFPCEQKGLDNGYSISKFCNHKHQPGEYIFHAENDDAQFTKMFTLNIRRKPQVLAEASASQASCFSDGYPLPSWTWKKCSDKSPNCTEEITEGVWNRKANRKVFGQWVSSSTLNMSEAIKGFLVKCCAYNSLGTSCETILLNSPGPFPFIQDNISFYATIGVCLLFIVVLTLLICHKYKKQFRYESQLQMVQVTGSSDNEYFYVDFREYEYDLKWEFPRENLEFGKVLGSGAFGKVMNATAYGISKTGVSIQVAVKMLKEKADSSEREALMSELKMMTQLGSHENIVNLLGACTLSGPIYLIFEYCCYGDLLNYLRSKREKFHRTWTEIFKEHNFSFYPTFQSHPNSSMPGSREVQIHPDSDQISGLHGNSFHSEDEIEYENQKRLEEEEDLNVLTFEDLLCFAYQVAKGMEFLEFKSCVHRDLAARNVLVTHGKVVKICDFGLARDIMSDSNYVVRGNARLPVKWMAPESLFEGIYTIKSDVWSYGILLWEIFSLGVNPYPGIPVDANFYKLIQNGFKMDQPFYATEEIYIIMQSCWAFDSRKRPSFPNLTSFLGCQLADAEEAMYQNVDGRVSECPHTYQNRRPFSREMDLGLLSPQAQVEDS

As to `CCN(CC)CCn1cnnc1-c1cc(Oc2ccc(NC(=O)Nc3ccc(Cl)c(C(F)(F)F)c3)cc2F)ccn1`, the Activity is 7.44% with HT-29 [1]; 8.34% in the experiment with HT-29 [2]; 3.92% with HT-29 [3]; “Dose-dependent effect” with HT-29 [10]; 66.4% with HT-29 [12]; 14.4% in the experiment on HT-29 [13]. The Activity in the experiment on HT-29 [14] amounted to 13.2%; with HT-29 [15], 6.03%; in the experiment with HT-29 [16], 43.3%; in the experiment with HT-29 [17], 10.6%; with HT-29 [18], 37.5%; in the experiment on HT-29 [19], 8.59%. For the same compound, the IC50 (as a rule, the concentration at which inhibition is half-maximal) in the experiment with HT-29 [4] turned out to be 0.9 µM; in experiment [5] it was 0.85 µM; with MDA-MB-231, 1.54 µM; in experiment [6], 6.73 µM. Also, the inhibition (in general, the change of the read-out against control, counted positive when it falls) in experiment [7] turned out to be 79.9%; in experiment [8] it was 84.4%; in experiment [9], 84.9%; in experiment [20], 10%. The viability at 1 µM in the experiment with HT-29 [11] stood at 80.3%.

Consider `CN(C)CCCn1cnnc1-c1cc(Oc2ccc(NC(=O)Nc3ccc(Cl)c(C(F)(F)F)c3)cc2F)ccn1`, for which the IC50 was determined as 1.4 µM in the experiment with HT-29 [4], 1.68 µM in experiment [5], 7.88 µM in the experiment with MDA-MB-231 and 7.91 µM in experiment [6]. For the same compound, the inhibition is 69.9% in experiment [7], 79.3% in [8], 86.9% in [9] and 10.9% in experiment [20].

With `CCN(CC)CCn1cnnc1-c1cc(Oc2ccc(NC(=O)Nc3cccc(C(F)(F)F)c3)cc2F)ccn1`, the IC50 in the experiment on HT-29 [4] is 0.63 µM; in experiment [5], 9.87 µM; in the experiment with MDA-MB-231 it was 0.72 µM; in [6], 6.92 µM. Also, the inhibition in experiment [7] was 66.5%; in experiment [8], 72.1%; in experiment [9], 61%; in experiment [20], 11.5%.

On to `CN(C)CCn1cnnc1-c1cc(Oc2ccc(NC(=O)Nc3ccccc3C(F)(F)F)cc2F)ccn1`, for which the IC50 with HT-29 [4] is 5.86 µM; in [5] it was over 50 µM; with MDA-MB-231 it was over 50 µM; in experiment [6], over 50 µM. For the same compound, the inhibition in experiment [7] amounted to 22.7%; in experiment [8], 43%; in experiment [9], 17.6%; in experiment [20] it was 2.2%.

With `CCN(CC)CCn1cnnc1-c1cc(Oc2ccc(NC(=O)Nc3ccc(F)c(Cl)c3)cc2F)ccn1`, the IC50 with HT-29 [4] is 0.5 µM; in [5], 7.39 µM; in the experiment on MDA-MB-231 it was 34 µM; in experiment [6], 28.7 µM. Besides, the inhibition was 40.4% in experiment [7], 1.9% in [8], 59.6% in experiment [9] and 2.7% in experiment [20].
